Test results: ChEMBL document CHEMBL1121534, “Synthesis and biological activity of 5-(4-chlorobenzoyl)-4-(hydroxymethyl)-1-methyl-1H-pyrrole-2-acetic acid, a major metabolite of zomepirac sodium” (J Med Chem, 1980)
Activity calls are given as the source filed them. The rule behind the calls is not given here.

How the values were obtained:
[1] = system: Rattus norvegicus; assay: Tested for effective dose in rat adjuvant-induced polyarthritis (AA) test in II phase. Not Active (NA) up to 125 mg/kg peroral dose; format: functional, organism-based; set-up: dose 125 mg/kg
[2] = system: Rattus norvegicus; assay: Tested for effective dose in rat adjuvant-induced polyarthritis (AA) test in III phase. Not Active (NA) up to 125 mg/kg peroral dose; format: functional, organism-based; set-up: dose 125 mg/kg
[3] = system: Rattus norvegicus; assay: Tested for analgesic activity in acetylcholine-induced body constriction assay. Not Active (NA) upto 100 mg/kg peroral dose; format: functional, organism-based; set-up: dose 100 mg/kg
[4] = species: Homo sapiens; assay: Tested for in vitro inhibition of collagen-induced aggregation of human platelets; format: functional
[5] = species: Rattus norvegicus; assay: Tested for effective dose in rat adjuvant-induced polyarthritis (AA) test in II phase; format: functional
[6] = system: Rattus norvegicus; assay: Tested for analgesic activity in acetylcholine-induced body constriction assay by peroral administration; format: functional; settings: po
[7] = system: Rattus norvegicus; assay: Tested for ulcerogenic activity by peroral administration in rat; format: functional
Method in brief: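 Rats were given the compound by mouth at doses up to 100 mg/kg, and ulcerogenic activity was assessed.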

[8] = species: Rattus norvegicus; assay: Tested for effective dose in rat adjuvant-induced polyarthritis (AA) test in III phase; format: functional

IC50 [4] [µM] | Structure (SMILES) | ED50 [1] | ED50 [2] | ED50 [3] | ED50 [5] [mg/kg] | ED50 [6] [mg/kg] | UD50 [7] [mg/kg] | ED50 [8] [mg/kg]
529 | Cn1c(CC(=O)O)cc(CO)c1C(=O)c1ccc(Cl)cc1 | inactive | inactive | inactive |  |  |  | 
1.8 | COc1ccc2c(c1)c(CC(=O)O)c(C)n2C(=O)c1ccc(Cl)cc1 [INDOMETHACIN] |  |  |  |  |  |  | 
1.63 | Cc1cc(CC(=O)[O-])n(C)c1C(=O)c1ccc(Cl)cc1.O.O.[Na+] [ZOMEPIRAC SODIUM] |  |  |  | 0.72 | 0.72 | 13.9 | 5.67
